Test results published in ChEMBL document CHEMBL3758162, “Synthesis, biological characterization and molecular modeling insights of spirochromanes as potent HDAC inhibitors” (Eur J Med Chem, 2016).

Key:
Histone deacetylase = assay: Inhibition of HDAC in human HeLa cells nuclear extract using Fluor de lys as substrate after 15 mins by fluorometric analysis; format: cell-based
[1] = Antiproliferative activity against human HCT116 cells assessed as cell viability after 72 hrs by CellTitre-Glo luminescent assay; format: functional, cell-based, HCT-116
K562 = assay: Antiproliferative activity against human K562 cells assessed as cell viability after 72 hrs by CellTitre-Glo luminescent assay; format: functional, cell-based
A549 = assay: Antiproliferative activity against human A549 cells assessed as cell viability after 72 hrs by CellTitre-Glo luminescent assay; format: functional, cell-based
[2] = Metabolic stability in human liver microsomes assessed as compound remaining at 1 uM preincubated for 10 mins measured after 30 mins by LC-MS/MS analysis; format: ADME; conditions: liver microsomes, read-out: Stability
Summary of the method: (§1)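 Compound at 1 µM pre-incubated 10 min at 37 °C in potassium phosphate buffer pH 7.4 with 0.5 mg/mL mouse or human hepatic microsomes. Parent quantified by LC-MS/MS (ESI+, MRM, verapamil internal standard). % remaining = peak area at 30 min / area at 0 min × 100; n≥2, mean.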

[3] = Metabolic stability in mouse liver microsomes assessed as compound remaining at 1 uM preincubated for 10 mins measured after 30 mins by LC-MS/MS analysis; format: ADME; conditions: liver microsomes, read-out: Stability; summary of the method: as §1

| Compound | IC50 (Histone deacetylase) | IC50 ([1]; Homo sapiens, HCT-116, 72 h) | IC50 (K562; Homo sapiens, K562, 72 h) | IC50 (A549; Homo sapiens, A549, 72 h) | remaining at 0.5 h, 1 µM [2] | remaining at 0.5 h, 1 µM [3] | IC50 ([1]; hct-116) | IC50 (K562; k562) | IC50 (A549; a549) |
| --- | --- | --- | --- | --- | --- | --- | --- | --- | --- |
| CN1CC2(CC(=O)c3cc(/C=C/C(=O)NO)ccc3O2)C1 | 168 nM | 178 nM | 168 nM | 429 nM | – | – | – | – | – |
| O=C(/C=C/c1ccc2c(c1)C(=O)CC1(CCN(Cc3ccc(F)cc3)C1)O2)NO (stereo not given) | 196 nM | 178 nM | 283 nM | 642 nM | – | – | – | – | – |
| O=C(/C=C/c1ccc2c(c1)C(=O)CC1(CN(Cc3ccc(F)cc3)C1)O2)NO | 130 nM | 190 nM | 301 nM | 684 nM | – | – | – | – | – |
| CCOC(=O)N1CC2(CC(=O)c3cc(/C=C/C(=O)NO)ccc3O2)C1 | 286 nM | 1230 nM | 1880 nM | 4870 nM | – | – | – | – | – |
| O=C(/C=C/c1ccc2c(c1)C(=O)CC1(CN(C(=O)c3ccccc3)C1)O2)NO | 81 nM | 294 nM | 376 nM | 1330 nM | – | – | – | – | – |
| O=C(/C=C/c1ccc2c(c1)C(=O)CC1(CN(CCc3ccccc3)C1)O2)NO | 219 nM | 220 nM | 250 nM | 896 nM | – | – | – | – | – |
| CC(=O)N1CC2(CC(=O)c3cc(/C=C/C(=O)NO)ccc3O2)C1 | 485 nM | 10500 nM | 15100 nM | 47700 nM | – | – | – | – | – |
| O=C(/C=C/c1ccc2c(c1)C(=O)CC1(CNC1)O2)NO | 228 nM | 3680 nM | 2580 nM | 8580 nM | – | – | – | – | – |
| O=C(/C=C/c1ccc2c(c1)C(=O)CC1(CCCN(CCc3ccccc3)C1)O2)NO (racemic) | 1 nM | 52 nM | 106 nM | 157 nM | 16% | 19% | – | – | – |
| O=C(/C=C/c1ccc2c(c1)C(=O)CC1(CCCN(C(=O)c3ccccc3)CC1)O2)NO (racemic) | 110 nM | 617 nM | 1110 nM | 3780 nM | – | – | – | – | – |
| Cn1cc(CN2CCCC3(CC(=O)c4cc(/C=C/C(=O)NO)ccc4O3)C2)c2ccccc21 (racemic) | 183 nM | 78 nM | 147 nM | 425 nM | 19% | 23% | – | – | – |
| Cn1cc(CN2CCCC3(CC2)CC(=O)c2cc(/C=C/C(=O)NO)ccc2O3)c2ccccc21 (racemic) | 114 nM | 60 nM | 46 nM | 260 nM | < 30% | 19% | – | – | – |
| O=C(/C=C/c1ccc2c(c1)C(=O)CC1(CCCN(Cc3ccccc3)C1)O2)NO (racemic) | 56 nM | 385 nM | 430 nM | 839 nM | – | – | – | – | – |
| O=C(/C=C/c1ccc2c(c1)C(=O)CC1(CCCN(C(=O)c3ccccc3)C1)O2)NO (racemic) | 165 nM | 1330 nM | 2010 nM | 4130 nM | – | – | – | – | – |
| O=C(/C=C/c1ccc2c(c1)C(=O)CC1(CCCN(Cc3ccc(F)cc3)C1)O2)NO (racemic) | 34 nM | 372 nM | 552 nM | 1160 nM | – | – | – | – | – |
| CC(=O)N1CCCC2(CC(=O)c3cc(/C=C/C(=O)NO)ccc3O2)C1 (racemic) | 207 nM | 3240 nM | 5600 nM | 14500 nM | – | – | – | – | – |
| CCOC(=O)N1CCC2(CC(=O)c3cc(/C=C/C(=O)NO)ccc3O2)C1 (racemic) | 150 nM | 351 nM | 721 nM | 837 nM | – | – | – | – | – |
| O=C(/C=C/c1ccc2c(c1)C(=O)CC1(CCN(C(=O)c3ccccc3)C1)O2)NO (racemic) | 187 nM | 510 nM | 533 nM | 2110 nM | – | – | – | – | – |
| O=C(/C=C/c1ccc2c(c1)C(=O)CC1(CCNC1)O2)NO (racemic) | 131 nM | 2270 nM | 4140 nM | 2320 nM | – | – | – | – | – |
| O=C(/C=C/c1ccc2c(c1)C(=O)CC1(CCCNC1)O2)NO (racemic) | 136 nM | 228 nM | 555 nM | 714 nM | – | – | – | – | – |
| Cn1cc(CN2CCC3(CC(=O)c4cc(/C=C/C(=O)NO)ccc4O3)C2)c2ccccc21 (racemic) | 85 nM | 47 nM | 51 nM | 180 nM | 16% | 8% | – | – | – |
| CN1CCC2(CC(=O)c3cc(/C=C/C(=O)NO)ccc3O2)C1 (racemic) | 119 nM | 146 nM | 198 nM | 357 nM | – | – | – | – | – |
| CCOC(=O)N1CCCC2(CC(=O)c3cc(/C=C/C(=O)NO)ccc3O2)C1 (racemic) | 232 nM | 678 nM | 936 nM | 2280 nM | – | – | – | – | – |
| CC(=O)N1CCCC2(CC1)CC(=O)c1cc(/C=C/C(=O)NO)ccc1O2 (racemic) | 323 nM | 3510 nM | 5180 nM | 20100 nM | – | – | – | – | – |
| CC(=O)N1CCC2(CC(=O)c3cc(/C=C/C(=O)NO)ccc3O2)C1 (racemic) | 955 nM | > 50000 nM | > 50000 nM | > 50000 nM | – | – | – | – | – |
| O=C(/C=C/c1ccc2c(c1)C(=O)CC1(CCCN(Cc3ccc(F)cc3)CC1)O2)NO (racemic) | 149 nM | 63 nM | 144 nM | 333 nM | 11% | 25% | – | – | – |
| O=C(/C=C/c1ccc2c(c1)C(=O)CC1(CCCNCC1)O2)NO (racemic) | 134 nM | 1080 nM | 5990 nM | 3120 nM | – | – | – | – | – |
| CCOC(=O)N1CCCC2(CC1)CC(=O)c1cc(/C=C/C(=O)NO)ccc1O2 (racemic) | 300 nM | 1010 nM | 1660 nM | 5750 nM | – | – | – | – | – |
| O=C(/C=C/c1ccc2c(c1)C(=O)CC1(CCCN(Cc3ccccc3)C1)O2)NO (single isomer, unassigned; (-)) | 84 nM | – | – | – | – | – | 326 nM | 441 nM | 1060 nM |
| O=C(/C=C/c1ccc2c(c1)C(=O)CC1(CCCN(Cc3ccccc3)C1)O2)NO (stereo in doubt; 33j) | 143 nM | – | – | – | – | – | 447 nM | 523 nM | 1460 nM |
